# Measurements: ChEMBL document CHEMBL1124145, “Dinucleotide analogues as inhibitors of thymidine kinase, thymidylate kinase, and ribonucleotide reductase” (J Med Chem, 1988)
# What was measured:
# Type in all cases: cell-based
# [1] = Concentration required to reduce Ribonucleotide reductase rate by 50% in L1210 cells
# Outline: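 Enzyme: crude L1210 extract brought to pH 5.2 with 1 M acetic acid; the precipitate was dissolved in 50 mM Tris-HCl pH 8.0. CDP reductase activity was measured by a published method. Data were fitted by nonlinear least-squares regression to response = a + b ln[inhibitor] with weighted error, and the IC50 was taken from the fit.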
# [2] = biological target: T1, Thymidylate kinase (Homo sapiens, UniProt P23919); experiment: Concentration required to reduce Thymidylate kinase rate by 50% in human blast cells
# T1 sequence (P23919 whole entry): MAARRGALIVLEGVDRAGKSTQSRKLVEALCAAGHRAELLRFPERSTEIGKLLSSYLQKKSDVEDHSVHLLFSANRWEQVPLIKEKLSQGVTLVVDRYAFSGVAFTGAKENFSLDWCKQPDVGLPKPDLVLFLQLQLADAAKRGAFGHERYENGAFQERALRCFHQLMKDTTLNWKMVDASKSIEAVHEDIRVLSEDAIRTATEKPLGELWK
# Outline: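 Enzyme: dialyzed extract of blast cells from an acute myeloid leukemia patient. Data were fitted by nonlinear least-squares regression to response = a + b ln[inhibitor], error weighting 1/(γ+γ)^2, and the IC50 was derived from the fit.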
# [3] = Concentration required to reduce thymidine kinase rate by 50% in L1210 cells
# Outline: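 Cytoplasmic isoenzyme affinity-purified from L1210 cells. Reaction: 1 mM ATP, 1 mM MgCl2, 10 μM [3H]thymidine (150 μCi/μmol), 5% sucrose, 40 mM Tris pH 7.8. Inhibitor ranged 0-500 μM. Inhibitor concentrations were verified by UV absorbance at 260 nm.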
Structure (SMILES),IC50 [1],IC50 [2],IC50 [3]
Cc1cn([C@H]2C[C@H](O)[C@@H](COP(=O)(O)OP(=O)(O)OP(=O)(O)OP(=O)(O)OP(=O)(O)OC[C@H]3O[C@@H](n4cnc5c(N)ncnc54)[C@H](O)[C@@H]3O)O2)c(=O)[nH]c1=O,14 µM,8 µM,2.5 µM
Cc1cn([C@H]2C[C@H](O)[C@@H](CO[P@@](=O)(O)O[P@@](=O)(O)O[P@@](=O)(O)O[P@@](=O)(O)OC[C@H]3O[C@@H](n4cnc5c(N)ncnc54)[C@H](O)[C@@H]3O)O2)c(=O)[nH]c1=O,77 µM,290 µM,15 µM
Cc1cn(C2C[C@H](O)[C@@H](COP(=O)(O)OP(=O)(O)OP(=O)(O)OP(=O)(O)OP(=O)(O)OP(=O)(O)OC[C@H]3OC(n4cnc5c(N)ncnc54)[C@H](O)[C@@H]3O)O2)c(=O)[nH]c1=O (some centres undefined),20 µM,6 µM,
Cc1cn(C2C[C@H](O)[C@@H](COP(=O)(O)CP(=O)(O)OP(=O)(O)OC[C@H]3OC(n4cnc5c(N)ncnc54)[C@H](O)[C@@H]3O)O2)c(=O)[nH]c1=O (some centres undefined),460 µM,730 µM,> 500 µM
Nc1ncnc2c1ncn2C1O[C@H](COP(=O)(O)OP(=O)(O)OP(=O)(O)OP(=O)(O)OP(=O)(O)OC[C@H]2OC(n3cnc4c(N)ncnc43)[C@H](O)[C@@H]2O)[C@@H](O)[C@H]1O (some centres undefined),,> 1000 µM,
Cc1cn(C2C[C@H](O)[C@@H](COP(=O)(O)OP(=O)(O)OP(=O)(O)OC[C@H]3OC(n4cnc5c(N)ncnc54)[C@H](O)[C@@H]3O)O2)c(=O)[nH]c1=O (some centres undefined),> 500 µM,1230 µM,> 500 µM
Cc1cn(C2C[C@H](O)[C@@H](COP(=O)(O)CP(=O)(O)OP(=O)(O)OP(=O)(O)OP(=O)(O)OC[C@H]3OC(n4cnc5c(N)ncnc54)[C@H](O)[C@@H]3O)O2)c(=O)[nH]c1=O (some centres undefined),130 µM,6 µM,9.2 µM
Cc1cn(C2C[C@H](O)[C@@H](COP(=O)(O)CP(=O)(O)OP(=O)(O)OP(=O)(O)OP(=O)(O)OP(=O)(O)OC[C@H]3OC(n4cnc5c(N)ncnc54)[C@H](O)[C@@H]3O)O2)c(=O)[nH]c1=O (some centres undefined),230 µM,4 µM,19.7 µM
Cc1cn(C2C[C@H](O)[C@@H](COP(=O)(O)CP(=O)(O)OP(=O)(O)OP(=O)(O)OC[C@H]3OC(n4cnc5c(N)ncnc54)[C@H](O)[C@@H]3O)O2)c(=O)[nH]c1=O (some centres undefined),300 µM,340 µM,17 µM
